Screens as filed in PubChem BioAssay.
Shown are actives, neighbours in structure and some others; about 1.4% of the full set was active somewhere.
A3G deaminase: blocks human APOBEC3G single-stranded DNA deamination | recombinant A3G, ssDNA deamination FAM/TAMRA fluorescence | 330,000 tested, 0.28% active | Q9HC16 | inhibition, % at 20 µM;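 active = inhibition of at least 40% at 20 µM, with no more than 30% in the related APOBEC3A deaminase screen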
Target sequence (Q9HC16 whole entry, looked up): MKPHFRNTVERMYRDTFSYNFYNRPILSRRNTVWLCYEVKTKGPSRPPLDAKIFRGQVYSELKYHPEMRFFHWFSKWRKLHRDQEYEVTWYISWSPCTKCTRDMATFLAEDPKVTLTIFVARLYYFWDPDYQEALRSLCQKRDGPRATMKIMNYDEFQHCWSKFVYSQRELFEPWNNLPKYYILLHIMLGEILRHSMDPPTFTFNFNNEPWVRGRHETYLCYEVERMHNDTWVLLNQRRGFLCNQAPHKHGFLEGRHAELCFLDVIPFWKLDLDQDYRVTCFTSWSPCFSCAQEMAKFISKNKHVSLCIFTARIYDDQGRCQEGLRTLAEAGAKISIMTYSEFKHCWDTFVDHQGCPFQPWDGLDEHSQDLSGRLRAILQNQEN
PfGluPho inh: PfG6PD (Plasmodium falciparum) enzyme inhibition. PfGluPho enzyme, NADPH resazurin-diaphorase fluorescence. inhibition, % at 20 µM. 350,000 tested, 0.78% active;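 active = inhibition reaching at least a set limit at 20 µM in the primary screen, cut at about 59% in these data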
APOBEC3A inh: blocks human APOBEC3A ssDNA deamination; P31941; 330,000 tested, 0.41% active; inhibition, % at 20 µM; recombinant A3A, FAM/TAMRA ssDNA deamination fluorescence;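 active = at least 40% inhibition at 20 µM here, with at most 30% in a related deaminase screen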
Target sequence (P31941 whole entry, looked up): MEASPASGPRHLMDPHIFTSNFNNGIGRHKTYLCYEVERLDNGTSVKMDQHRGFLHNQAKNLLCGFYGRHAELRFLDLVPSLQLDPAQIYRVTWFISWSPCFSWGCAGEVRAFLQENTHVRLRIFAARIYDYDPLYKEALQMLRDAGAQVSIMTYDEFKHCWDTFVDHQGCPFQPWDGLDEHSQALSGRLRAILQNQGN
hiPSC survival: enhancers of human iPSC single-cell survival; hiPSC single-cell survival, ATPlite luminescence; 100% = ROCK inhibitor wells, 0% = DMSO; survival enhancement, % at 20 µM; 360,000 tested, 0.044% active; AID 602274; in the data active = survival enhancement above about 18%;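 also: cells exposed to compounds for 16 hours before the ATP read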
HKDC1 inh: inhibitors of human hexokinase HKDC1. Q2TB90. recombinant HKDC1, G6PDH/diaphorase resazurin coupled fluorescence. inhibition, % at 20 µM. 340,000 tested, 0.16% active. AID 493160;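 active = inhibition above about 35% when tested at 20 µM, limit read from the data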
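Test system: recombinant HKDC1 (HK5) hexokinase enzyme, produced in-house / Doses: 20 µM test compound, 1% DMSO / Timing: 90 min, room temperature / Detection: G6PDH/diaphorase-coupled fluorescence, 1 mM NADP, 100 µM resazurin, 525/613 nm / Control set: DMSO wells with and without enzyme mix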
APOBEC3A confirm: confirmation of human APOBEC3A DNA deaminase inhibitors; recombinant A3A, ssDNA deaminase UDG fluorescence assay; inhibition, % at 20 µM; shares compounds with APOBEC3A inh; 1,400 tested, 63% active; AID 493151;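 active = inhibition reaching a set limit, 80% of the first screen's cutoff, at 20 µM in any replicate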
UDG ctr A3A: inhibits UDG, flagging false APOBEC3A inhibitors; shares compounds with APOBEC3A inh; UDG counterscreen, FAM/TAMRA uracil oligo fluorescence; inhibition, % at 20 µM; 1,000 tested, under 10 active; call rule not given here
Of the large screens only hits and unclear results are named; the others gave an inactive call (follow-up assays come after a bar, where shown).

COc1cccc(/C=N/NC(=O)CNC(=O)C2COc3ccccc3O2)c1O (stereo not drawn)	none (no result: A3G deaminase, APOBEC3A inh)
COc1ccc2c(c1)[N+](C)(C)C(C)(C)C=C2C	APOBEC3A inh 56 | APOBEC3A confirm 82 | UDG ctr A3A inactive
CC(C)(C)C1CCC(C(=O)OCC(=O)N2CCN(C(=O)c3ccco3)CC2)CC1 (stereo not drawn)	none
COc1ccc(S(=O)(=O)N(C)c2ccc(C(=O)Nc3cccnc3)cc2)cc1	none
CCCCCCNC(=O)c1cc(-c2ccco2)nc2ccccc12	APOBEC3A inh 61.6 | APOBEC3A confirm 54.1 | UDG ctr A3A inactive
COc1ccc(NC(=O)CN2C(=O)S/C(=C/c3cccn3-c3ccc(C(=O)O)cc3)C2=O)cc1	APOBEC3A inh 63 (no result: PfGluPho inh, HKDC1 inh) | APOBEC3A confirm 57
CC1CCC(C(C)C)C(OCC(O)CN2CCCC(C)C2)C1 (stereo not drawn)	none
Cc1ccccc1C(=O)N(C)[C@H]1C[C@H]2c3[nH]c4ccccc4c3CCN2C[C@H]1[C@H](C)O	none (no result: A3G deaminase, PfGluPho inh, APOBEC3A inh, HKDC1 inh)
CCN1CCN(c2ccc(S(=O)(=O)N3CCCCC3)cc2NC(=O)c2ccccc2)CC1	APOBEC3A inh 46 | APOBEC3A confirm 23 | UDG ctr A3A inactive
CCN(CC(=O)NCC(=O)Nc1ccc(Br)cc1C)Cc1ccccc1	APOBEC3A inh 40 | APOBEC3A confirm inactive | UDG ctr A3A inactive
O=C(O)/C=C/C(=O)Nc1ccc(Oc2ccccc2)cc1	none
O=C(CSc1nnc(-c2ccccc2O)o1)N1CCOCC1	none
Cc1ccc(N2CC(C(=O)Nc3cc(S(=O)(=O)N4CCCCC4)ccc3C)CC2=O)cc1 (stereo not drawn)	none (no result: A3G deaminase, APOBEC3A inh, HKDC1 inh)
Cn1c(CNC(=O)c2ccco2)nnc1SCC(=O)N1c2ccccc2Sc2ccccc21	APOBEC3A inh 63 | APOBEC3A confirm 58 | UDG ctr A3A inactive
CC(C)(C)NC(=O)CSc1nc2ccc(NC(=O)CSc3nnc(N)s3)cc2s1	APOBEC3A inh 48 | APOBEC3A confirm 69 | UDG ctr A3A inactive
COCCN=C1N[C@@H](c2ccccc2)C(C(=O)OC)=C(C)N1Cc1ccccc1	none
COc1ccc(C(=O)Nc2ccc3c(c2)C(=O)c2ccccc2C3=O)cc1OC	APOBEC3A inh 66 | APOBEC3A confirm inactive
Cc1ccc(/C=C/C(=O)O)cc1S(=O)(=O)NC1CCS(=O)(=O)C1 (stereo not drawn)	none
O=C(/C=C/c1cccs1)Nc1nc(-c2ccccc2)cs1	none
C[N+]1(CC(O)c2ccccc2)CCCCCC1 (stereo not drawn)	APOBEC3A inh 69.4 | APOBEC3A confirm 63.9 | UDG ctr A3A inactive
COC(=O)c1c(NC(=O)CCC(=O)O)sc(Cc2ccccc2)c1C	none
CCCNC(=O)c1ccc2c(c1)S(=O)(=O)c1ccccc1C2=O	none
CN1CCN(c2ccc(S(=O)(=O)N3CCCCC3)cc2NC(=O)Cc2c(F)cccc2Cl)CC1	APOBEC3A inh 46 | APOBEC3A confirm 36 | UDG ctr A3A inactive
CCCn1ncc(CN2CCC(n3nccc3NC(=O)c3ccccc3Cl)CC2)c1C	none
O=C(COc1ccc(Cl)cc1)OCC(=O)N1CCCC1	APOBEC3A inh 55 | APOBEC3A confirm inactive | UDG ctr A3A inactive
Cc1ccc(S(=O)(=O)N2CCOC23CCN(C(=O)c2ccccc2Br)CC3)cc1	none
O=C(CC1(O)C(=O)Nc2ccccc21)c1ccc2c(c1)OCO2 (stereo not drawn)	APOBEC3A inh 79 | APOBEC3A confirm inactive | UDG ctr A3A inactive
COC(=O)c1[nH]c2ccc(Br)cc2c1NC(=O)CN1CCN(C2CCCCC2)CC1	APOBEC3A inh 46.5 | APOBEC3A confirm inactive
O=C(COC(=O)c1ccccc1)NCc1ccco1	none
CCCC1NC(=O)c2cccnc2-n2c1nc1ccc(Br)cc1c2=O (stereo not drawn)	none (no result: A3G deaminase, APOBEC3A inh, HKDC1 inh)
Cc1nc(-c2ccc(F)cc2)c(CC(=O)Nc2ccc(C)c(S(=O)(=O)N3CCOCC3)c2)s1	none
CCOc1ccccc1OCC(=O)Nc1cc(S(=O)(=O)N2CCCCC2)ccc1N1CCN(CC)CC1	APOBEC3A inh 60 | APOBEC3A confirm 55 | UDG ctr A3A inactive
CCN(CC)c1ccc(C(=O)NNC(=O)CCl)cc1	none
Cc1cc(=O)oc2c(C)c(OC(C)C(=O)NCc3ccccn3)ccc12 (stereo not drawn)	none
CC1CCN(CC(=O)N2CCCc3c2c(=O)oc2ccc(OCc4ccccc4)cc32)CC1	none
COCCN1C(=NCCCOC(C)C)N[C@@H](c2ccccc2)C(C(=O)OC)=C1C	APOBEC3A inh 62.4 | APOBEC3A confirm 67.0 | UDG ctr A3A inactive
Cc1cc(C)nc(SCC(=O)N/N=C/c2cccn2-c2cccc(C(F)(F)F)c2)n1	APOBEC3A inh 42 | APOBEC3A confirm inactive
CC1(C)CC(=O)N(c2ccc(Cl)c(Cl)c2)C(=O)C1	none
C[N+]1(CC(=O)OCCCC2CCCCC2)CCCC1	APOBEC3A inh 69.4 | APOBEC3A confirm 76.5 | UDG ctr A3A inactive
COc1ccc(N(C(=O)CNC(=O)c2cccs2)C(C(=O)NC2CCCC2)c2cccnc2)cc1 (stereo not drawn)	none
CCN(CC)c1ccc(N=Cc2ccc([N+](=O)[O-])o2)cc1	PfGluPho inh 69
O=C(O)c1ccc2c3c(cccc13)C(=O)N(c1ccccc1)C2=O	APOBEC3A inh 63 | APOBEC3A confirm 55 | UDG ctr A3A inactive
CCc1ccc(OCC(=O)N/N=C\c2ccco2)c([N+](=O)[O-])c1	APOBEC3A inh 43.1 | APOBEC3A confirm 42.6 | UDG ctr A3A inactive
CCCCn1c(-c2csc(CCC)c2)n[nH]c1=S	none (no result: A3G deaminase, APOBEC3A inh)
CCOc1ccc(-c2c(C(=O)N/N=C/c3ccco3)nnn2-c2nonc2N)cc1	none
COCCN=C1N[C@@H](c2ccc(Br)cc2)C(C(=O)OC)=C(C)N1Cc1ccccc1	APOBEC3A inh 54 | APOBEC3A confirm 40 | UDG ctr A3A inactive
CSc1cccc(NC(=O)CN(C2CCCCC2)S(C)(=O)=O)c1	APOBEC3A inh 65 | APOBEC3A confirm inactive | UDG ctr A3A inactive
Cc1n[nH]c(C)c1S(=O)(=O)N1CCC(C(=O)N2CCn3c2nc2ccccc23)CC1	APOBEC3A inh 98.4 | APOBEC3A confirm inactive | UDG ctr A3A inactive
CC1=CC(=O)C(C(C)C)=CC1=NC(=O)c1ccc(C)cc1	PfGluPho inh 93
O=C1c2ccccc2C(=O)N1/N=C/c1ccc(O)c(O)c1O	PfGluPho inh 98 (no result: A3G deaminase, APOBEC3A inh)
CC(C)(C)NC(=O)CSc1nc2ccc(NC(=O)CSc3nnnn3Cc3ccccc3)cc2s1	none
CCCCN1/C(=C/c2cccc[n+]2C)Sc2cc(NC(C)=O)ccc21	none
